Data as given in ChEMBL document CHEMBL1955758, “Synthesis and in vitro antiplasmodial activities of fluoroquinolone analogs” (Eur J Med Chem, 2012).
Values after ≈ are worked out from the molar mass of the structure shown.

Experiments:
[1] = system: Plasmodium falciparum; experiment: Antimalarial activity against chloroquine-sensitive Plasmodium falciparum 3D7; assay type: functional, organism-based
How it was run: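 Chloroquine-sensitive P. falciparum 3D7 grown in vitro with ciprofloxacin as the reference standard; IC50 reported as mass concentration ± SE.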

[2] = system: HEK293; experiment: Cytotoxicity against human HEK293 cells 1 to 100 uM after 24 to 72 hrs by MTT assay; assay type: cell-based
How it was run: (§1)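 HEK-293 monolayers were kept in DMEM at 37 °C under 5% CO2 and seeded at about 4000 cells/well for 24 h. Medium was then replaced with fresh medium holding compound at 1, 10, 20, 30, 50 and 100 concentration units, and cells were incubated 24, 48 and 72 h. Viability was read by MTT and IC50 calculated.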

[3] = system: HEK293; experiment: Cytotoxicity against human HEK293 cells after 24 to 72 hrs by MTT assay; assay type: cell-based; how it was run: as §1

Row | Compound | IC50 [1] | Activity [2] | IC50 [3]
1 | CCOC(=O)c1c[nH]c2cc(Cl)c(F)cc2c1=O | 5.81 µg/mL (≈ 21.5 µM) |  | 
2 | CCOC(=O)c1cn(Cc2cn(CCO)nn2)c2cc(Cl)c(F)cc2c1=O | 14.3 µg/mL (≈ 36.3 µM) |  | 
3 | CCCCn1cc(C(=O)OCC)c(=O)c2cc(F)c(Cl)cc21 | 6.96 µg/mL (≈ 21.4 µM) |  | 
4 | CCOC(=O)c1cn(C(C)C)c2cc(Cl)c(F)cc2c1=O | 6.97 µg/mL (≈ 22.3 µM) |  | 
5 | C#CCn1cc(C(=O)OCC)c(=O)c2cc(F)c(Cl)cc21 | 3.46 µg/mL (≈ 11.2 µM) |  | 
6 | O=C(O)c1c[nH]c2cc(Cl)c(F)cc2c1=O | 4.32 µg/mL (≈ 17.9 µM) | Non-toxic | 
7 | CCOC(=O)c1cn(C)c2cc(Cl)c(F)cc2c1=O | 11.8 µg/mL (≈ 41.7 µM) |  | 
8 | CCCn1cc(C(=O)OCC)c(=O)c2cc(F)c(Cl)cc21 | 4.86 µg/mL (≈ 15.6 µM) |  | 
9 | CCOC(=O)c1cn(CCO)c2cc(Cl)c(F)cc2c1=O | 4.26 µg/mL (≈ 13.6 µM) |  | 
10 | CCOC(=O)c1cn(Cc2cn(-c3ccc(F)c(Cl)c3)nn2)c2cc(Cl)c(F)cc2c1=O | 3.4 µg/mL (≈ 7.09 µM) |  | 41.9 µM
11 | CCOC(=O)c1cn(Cc2cn(-c3ccnc4cc(Cl)ccc34)nn2)c2cc(Cl)c(F)cc2c1=O | 4.06 µg/mL (≈ 7.92 µM) | Non-toxic | 

More lines, main results first:

Row | IC50 [1] | Compound | Activity [2] | IC50 [3]
12 | 5.4 µg/mL (≈ 13.7 µM) | CCCn1cc(Cn2cc(C(=O)OCC)c(=O)c3cc(F)c(Cl)cc32)nn1 |  | 
13 | 5.26 µg/mL (≈ 12.4 µM) | CCOC(=O)c1cn(Cc2cn(CC(=O)OC)nn2)c2cc(Cl)c(F)cc2c1=O |  | 
14 | 15.2 µg/mL (≈ 51.1 µM) | CCOC(=O)c1cn(CC)c2cc(Cl)c(F)cc2c1=O |  | 
15 | 12.2 µg/mL (≈ 27.7 µM) | CCOC(=O)c1cn(Cc2cn(Cc3ccccc3)nn2)c2cc(Cl)c(F)cc2c1=O |  | 
16 | 13 µg/mL (≈ 28.2 µM) | CCOC(=O)c1cn(Cc2cn(-c3ccc(Cl)cc3)nn2)c2cc(Cl)c(F)cc2c1=O |  | 
17 | 2.73 µg/mL (≈ 5.92 µM) | CCOC(=O)c1cn(Cc2cn(-c3cccc(Cl)c3)nn2)c2cc(Cl)c(F)cc2c1=O |  | 
18 | 2.56 µg/mL (≈ 8.29 µM) | CCOC(=O)c1cn(CC#N)c2cc(Cl)c(F)cc2c1=O |  | 
19 | 6.83 µg/mL (≈ 19 µM) | CCOC(=O)c1cn(Cc2ccccc2)c2cc(Cl)c(F)cc2c1=O |  | 
20 | 1.33 µg/mL (≈ 3.79 µM) | CCOC(=O)c1cn(Cc2c[nH]nn2)c2cc(Cl)c(F)cc2c1=O | Toxic | 
21 | 4.3 µg/mL (≈ 9.67 µM) | CCOC(=O)c1cn(Cc2cn(-c3ccc(F)cc3)nn2)c2cc(Cl)c(F)cc2c1=O |  | 63.8 µM
22 | 8.82 µg/mL (≈ 26.6 µM) | O=C(O)c1cn(C2CC2)c2cc(N3CCNCC3)c(F)cc2c1=O [CIPROFLOXACIN] |  | 
